Legend:
Canis familiaris [1] = assay: Percentage increase in dP/dt maximum observed with 4-[4-[2-(1,1-dioxo-2-isothiazolidinyl)-ethyl]-[…] (50 ug/Kg) in dog; format: functional, Canis lupus familiaris
In short: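 Standard quinazoline inotrope given iv at 50 µg/kg to anesthetized dogs before each test compound. Left ventricular pressure recorded by Millar catheter via the carotid artery and differentiated to dP/dt max. Response expressed as % increase in dP/dt max; individual values taken from a typical test run.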

Canis familiaris [2] = assay: Inotropic activity measured as % increase in dP/dt maximum in Anesthetized dog at the dose of 50 ug/Kg administered intravenously; format: functional, Canis lupus familiaris
In short: (§1)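 Anesthetized dogs. LVP recorded via Millar catheter passed into the left ventricle through the carotid artery, differentiated to dP/dt max. After 0.75 h equilibration, compound given iv in 0.9% saline 0.5 h after a standard quinazoline inotrope (50 µg/kg). Cycle repeated once control levels returned, at least 0.5 h between doses. Reported as % increase in dP/dt max; relative potency normalised by dose to the standard in the same dog.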

Canis familiaris [3] = assay: Decrease in QA interval in Conscious dog(n=4) 3h after a dose of 1 mg/kg was administered per orally
Canis familiaris [4] = assay: Decrease in QA interval in Conscious dog (n=4) 1 hr after a dose of 1 mg / Kg was administered per orally; format: functional, Canis lupus familiaris; set-up: unit not given beside the values
In short: (§2)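 Conscious dogs (n = 4) given test substance as a solution by oral gavage. QA interval (ms from ECG R wave to arterial pressure pulse upstroke) recorded by computer every 0.16 h, from 0.5 h predose to 4 h postdose. Each time-point value is the mean of six consecutive 8-s sets. Reported as decrease from mean predose control.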

Canis familiaris [5] = assay: Decrease in QA interval in Conscious dog(n=4) 3h after a dose of 1 ug/kg was administered per orally; format: functional, Canis lupus familiaris; conditions: in the assay text read “1 mg/kg” for “1 ug/kg”; in short: as §2
Canis familiaris [6] = assay: Inotropic activity measured as % increase in dP/dt maximum in Anesthetized dog at the dose of 250 ug/Kg administered intravenously; format: functional, Canis lupus familiaris; in short: as §1
Canis familiaris [7] = assay: Decrease in QA interval in Conscious dog (n=4) 3h after a dose of 1 ug/Kg was administered per orally; format: functional, Canis lupus familiaris; conditions: in the assay text read “1 mg/Kg” for “1 ug/Kg”; in short: as §2
Canis familiaris [8] = assay: Decrease in QA interval in Conscious dog (n=4) 1 hr after a dose of 1 mg/Kg was administered per orally
Canis familiaris [9] = assay: Decrease in QA interval in Conscious dog (n=4) 1 hr after a dose of 0.5 mg / Kg was administered per orally; format: functional, Canis lupus familiaris; in short: as §2
Canis familiaris [10] = assay: Inotropic activity measured as % increase in dP/dt maximum in Anesthetized dog at the dose of 12.5 ug/Kg administered intravenously; format: functional, Canis lupus familiaris; in short: as §1
Canis familiaris [11] = assay: Decrease in QA interval in Conscious dog(n=4) 3h after a dose of 1 mg/Kg was administered per orally; format: functional, Canis lupus familiaris; in short: as §2
Canis familiaris [12] = assay: Decrease in QA interval in Conscious dog (n=4) 1 hr after a dose of 2 mg/Kg was administered per orally; format: functional, Canis lupus familiaris; in short: as §2
Canis familiaris [13] = assay: Decrease in QA interval in Conscious dog(n=4) 3h after a dose of 2 mg/Kg was administered per orally; format: functional, Canis lupus familiaris; in short: as §2
Canis familiaris [14] = assay: Decrease in QA interval in Conscious dog (n=4) 3h after a dose of 0.25 mg/Kg was administered per orally; format: functional, Canis lupus familiaris; in short: as §2
Canis familiaris [15] = assay: Inotropic activity measured as % increase in dP/dt maximum in Anesthetized dog at the dose of 25 ug/Kg administered intravenously; format: functional, Canis lupus familiaris; in short: as §1
Canis familiaris [16] = assay: Decrease in QA interval in Conscious dog (n=4) 1 hr after a dose of 0.25 mg/Kg was administered per orally; format: functional, Canis lupus familiaris; in short: as §2

Compound | Relative potency (Canis familiaris [1]) | dP/dt (Canis familiaris [2]) | also measured
Oc1ccc2cc(-c3cncnc3)ccc2n1 | 1.1 | 44% | Decrease (Canis familiaris [3]): 1; Decrease (Canis familiaris [4]): 3
CSc1cc(-c2ccc(C)nc2C)cc2ccc(O)nc12 | 0.5 | 20 | 
Cc1ccncc1-c1ccc2nc(O)ccc2c1 | 1.3 | 21% | 
Oc1ccc2ccc(-c3cccnc3)cc2n1 | 0.2 | 6% | 
COc1ccc(-c2ccc3nc(O)ccc3c2)cn1 | 0.3 | 11% | 
CCc1cc(-c2ccc(C)nc2C)cc2ccc(O)nc12 | 1 | 35% | 
Cc1ccc(-c2cc(C(C)C)c3nc(O)ccc3c2)c(C)n1 | 0.4 | 16% | 
Oc1ccc2cc(-c3ncccn3)ccc2n1 | 0.7 | 28% | Decrease (Canis familiaris [5]): 4; Decrease (Canis familiaris [4]): 4
Cc1ccc(-c2cc(Br)c3nc(O)ccc3c2)c(C)n1 | 0.7 | 41% | 
Cc1ccc(-c2ccc3c(c2)CCC(=O)N3)c(C)n1 | 0.8 | 32% | 
COc1cc(-c2ccc(C)nc2C)cc2ccc(O)nc12 | 0.4 | 11% | 
Cc1cc2nc(O)ccc2cc1-c1cccnc1 | 0.2 |  | dP/dt (Canis familiaris [6]): 51%
O=[N+]([O-])c1cc2cc(-c3cccnc3)ccc2nc1O | 0.6 | 39% | 
O=C1CCc2cc(-c3cccnc3)ccc2N1 | 1.1 | 41% | Decrease (Canis familiaris [7]): 7; Decrease (Canis familiaris [8]): 10
Cc1cc(-c2cccnc2)cc2ccc(O)nc12 | 9 |  | Decrease (Canis familiaris [5]): 20; Decrease (Canis familiaris [9]): 16; dP/dt (Canis familiaris [10]): 112%
Cc1ccc(-c2cc(C)c3nc(O)ccc3c2)c(C)n1 | 4.3 |  | Decrease (Canis familiaris [3]): 19; dP/dt (Canis familiaris [10]): 43%; Decrease (Canis familiaris [4]): 21
Oc1ccc2c(-c3cccnc3)cccc2n1 | 0.9 | 44% | Decrease (Canis familiaris [5]): 4; Decrease (Canis familiaris [4]): 9

Compound | Relative potency (Canis familiaris [1]) | dP/dt (Canis familiaris [2]) | also measured
Cc1cc(O)nc2ccc(-c3cccnc3)cc12 | 0.7 | 39% | 
Nc1cc2cc(-c3cccnc3)ccc2nc1O | 0.9 | 63% | 
Cc1ccc(-c2ccc3nc(O)ccc3c2)cn1 | 1.3 | 46% | 
Oc1ccc2cc(-c3ccncn3)ccc2n1 | 1.2 | 38% | Decrease (Canis familiaris [5]): 2; Decrease (Canis familiaris [4]): 6
Cc1ccc(-c2ccc3nc(O)ccc3c2)c(C)n1 | 1.4 | 37% | Decrease (Canis familiaris [5]): 5; Decrease (Canis familiaris [4]): 6
Nc1ccc(-c2ccc3nc(O)ccc3c2)cn1 | 0.8 | 30% | 
Cc1ncccc1-c1ccc2nc(O)ccc2c1 | 1.7 | 74% | 
Oc1ccc2cc(-c3ccncc3)ccc2n1 | 0.9 | 51% | Decrease (Canis familiaris [11]): 8; Decrease (Canis familiaris [4]): 13
Oc1ccc2cc(-c3cccnn3)ccc2n1 | 0.7 | 32% | Decrease (Canis familiaris [5]): 5; Decrease (Canis familiaris [4]): 8
Cc1ccc(-c2cc(O)c3nc(O)ccc3c2)c(C)n1 | <0.1 | 19% | 
Oc1ccc2cc(-c3ccnnc3)ccc2n1 | 1.3 | 43% | 
N#Cc1cc2cc(-c3cccnc3)ccc2nc1O | 0.9 | 46% | 
Oc1ccc2cc(-c3ccccn3)ccc2n1 | 0.3 |  | Decrease (Canis familiaris [12]): 2; dP/dt (Canis familiaris [6]): 62%; Decrease (Canis familiaris [13]): 1
Oc1ccc2cc(-c3cccnc3)ccc2n1 | 1.3 | 54% | Decrease (Canis familiaris [11]): 7; Decrease (Canis familiaris [4]): 14
CSc1ccc(C(=O)c2[nH]c(=O)[nH]c2C)cc1 [ENOXIMONE] | 0.013 |  | dP/dt (Canis familiaris [6]): 32%
Cc1[nH]c(=O)c(C#N)cc1-c1ccncc1 [MILRINONE] | 1.6 |  | Decrease (Canis familiaris [14]): 7; dP/dt (Canis familiaris [15]): 46%; Decrease (Canis familiaris [16]): 13
